{"data": "Assay results pooled from the literature", "target": "LIM domain kinase 1 (LIMK1, Homo sapiens, UniProt P53667)", "note": "Protocols differ between the studies behind these lines."}
{"Structure (SMILES)": "Nc1ncc(-c2nc(N3CCOCC3)nc(N3CCOCC3)n2)c(C(F)F)n1", "observed": "binding", "technique": "competition with immobilised ligand", "concentration": "10 µM", "measurement": "remaining binding", "value": "86%"}
{"Structure (SMILES)": "Cn1cc(-c2cccc(N3CCc4c(sc5c4CC(C)(C)C5)C3=O)c2CO)cc(Nc2ccncn2)c1=O", "observed": "enzyme activity", "mode": "inhibitor", "concentration": "1 µM", "measurement": "inhibition", "value": "9%"}
{"Structure (SMILES)": "O=c1[nH]c2ccccc2n1C1CCN(Cc2ccc(-c3[nH]c4cc5ncnc5cc4nc3-c3ccccc3)cc2)CC1", "observed": "cell-free assay", "concentration": "0.5 µM", "measurement": "remaining signal", "value": "110%"}
{"Structure (SMILES)": "Cn1cncc1[C@](O)(COc1ccc(C#N)cc1-c1ccc(OC(F)(F)F)cc1)c1ccc(C#N)cc1", "observed": "cell-free assay", "technique": "competition with immobilised ligand", "concentration": "1 µM", "measurement": "remaining binding", "value": "89%"}
{"Structure (SMILES)": "COc1ncccc1-c1cnn2ccc(N3CCN(C(=O)OC(C)C)CC3)nc12", "observed": "binding", "technique": "competition with immobilised ligand", "concentration": "1 µM", "measurement": "remaining binding", "value": "100%"}
{"Structure (SMILES)": "CC(C)(C)c1cc(C=C(C#N)C#N)cc(Br)c1O", "observed": "enzyme activity", "mode": "inhibitor", "concentration": "0.5 µM", "measurement": "remaining activity", "value": "98.5%"}
{"Structure (SMILES)": "N#CC1(c2ccccn2)CCN(Cc2cc(C(=O)O)c(=O)n3ccccc23)CC1", "observed": "cell-free assay", "technique": "competition with immobilised ligand", "concentration": "1 µM", "measurement": "remaining binding", "value": "100%"}
{"Structure (SMILES)": "COc1cc(Nc2ncc(F)c(Nc3ccc4c(n3)NC(=O)C(C)(C)O4)n2)cc(OC)c1OC", "observed": "binding", "technique": "competition with immobilised ligand", "concentration": "10 µM", "measurement": "inhibition", "value": "85%"}
{"Structure (SMILES)": "Cn1cc(-c2cc(F)cc(N3CCn4c(cc5c4CCCC5)C3=O)c2CO)cc(Nc2ccc(N3CCN(C4COC4)CC3)cn2)c1=O", "observed": "enzyme activity", "mode": "inhibitor", "concentration": "0.1 µM", "measurement": "inhibition", "value": "2%"}
{"Structure (SMILES)": "Cc1nn(C)cc1-c1nc2c(N3CCN(Cc4ccc(Cl)cc4)CC3)c(Cl)cnc2[nH]1", "observed": "binding", "technique": "competition with immobilised ligand", "concentration": "1 µM", "measurement": "remaining binding", "value": "58%"}
